Results on 167 variants are retold here after the RNAGym collection of RNA variant scans (doi:10.1126/science.aae0568).

Fewer inactive variants are shown than the library holds.

To fix the notation:
B1: tRNA (parent)
chain: GUUCCGUUGGCGUAAUGGUAACGCGUCUCCCUCCUAAGGAGAAGACUGCGGGUUCGAGUCCCGUACGGAACG

The variants in the data set derive from B1. Description: yeast fitness relative to wild type (ratio to wild type); higher = fitter; tRNA-Arg(CCU), competitive growth, 37 C, YPD. Put shortly:
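For this measurement, the tRNA-Arg(CCU) gene was varied by chemical synthesis at a 3% per-site mutation rate across 69 sites, and each variant was placed at the native genomic locus in Saccharomyces cerevisiae. The pooled strains went through a 24-hour competition in YPD at 37°C in six parallel replicates, with amplicons from start and end populations read by 100-nucleotide paired-end sequencing. Darwinian fitness relative to wild type followed from the change in each genotype's frequency. Genotypes needed ≥ 100 starting reads, and estimates < 0.5 were set to 0.5.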
A15C G68A: the yeast fitness worked out at 0.76. Consider A15U G25A A36U, for which the yeast fitness came out at 0.586. In the case of A15G G56C C61U it was no more than 0.5. To U28A C33A G51C A57C belongs no more than 0.5; to U7A G23C C31G C33U A42G G52C G58C, no more than 0.5. To U8C U13C C27A belongs 0.574; to U3A U59C, 0.884; to C5U C24U G44C C60A, 0.527. Take C5G C60A: the yeast fitness was 0.663.

With G39C U54G A65G, the yeast fitness was no more than 0.5. Consider U16C C31G A36U C60G, for which the yeast fitness is 0.694. In the case of G68C A69U it was 0.711. To U7C U13C C24U C49U belongs no more than 0.5; to G9C A14C G18A G44C A57C, no more than 0.5. For the variant C34U C49U C61A, the yeast fitness was no more than 0.5. In the case of C11U C66U, the yeast fitness amounted to 0.931. In the case of C33A A36C G63C C66G it was 0.53; in that of U2C G12A, 0.993. In the case of C46A C55G G67U it was 0.699. In the case of C4G C46G A69U it was 0.721. In the case of U7A U47C, the yeast fitness came out at 0.785.

As to G17C C30U A40G, the yeast fitness was determined as 0.686. To U16A U28A U64C belongs 0.568; to G23C C30G C62U, no more than 0.5. To A14G C34U C66U A70U belongs no more than 0.5; to U8C G17C C31A G68A, no more than 0.5; to G52C A65C, 0.907.

Regarding A15G C27U A65G, the yeast fitness was found to be 0.748. To G10A A37U A65U belongs no more than 0.5; to U8G A37C G52C, 0.627; to C4G A14G A37U G38A G63C, no more than 0.5. In the case of C29U C31U A42C A69C, the yeast fitness turned out to be 0.673. For the variant C4G C29A C60U C61G, the yeast fitness was no more than 0.5. To U3A G38C C49U belongs no more than 0.5; to U2A C11G G17A A20U C33G G38C A70G, no more than 0.5; to G44A C55U, 0.776.

For U2A C30U G44C G51A C61U, the yeast fitness is no more than 0.5. To C4A C5G A20C A40U C61G belongs no more than 0.5; to G51A A57G A65G C66U, no more than 0.5. To C4A G25A A40C A65C belongs no more than 0.5. In the case of U7A U8A G25A C62G it was no more than 0.5. For C11A U28G G44C, the yeast fitness worked out at 0.602. In the case of U3C C30G C31U C60G C61G it was 0.571; in that of C22U G25A C33U A42C, no more than 0.5. For the variant C5U G17C C24G G38C U54C, the yeast fitness was no more than 0.5. To C11A A14U C30U C33A A36U A57G A69G belongs no more than 0.5.

Consider C22U C33G C60U C62G, for which the yeast fitness came to 0.594.

Turning to C11U U28C C29G G39C, the yeast fitness is no more than 0.5.

With G6A C34G C62U G68A, the yeast fitness is no more than 0.5.

Take U7G C29G C61U G68A: the yeast fitness is no more than 0.5. Take C4G A14U C30U G48C: the yeast fitness was no more than 0.5. To C11G C34A G44A C46U G68A belongs no more than 0.5; to U19A C24G G52C U64G, 0.535. In the case of C5A U8C U13C A40G it was 0.522.

With A42U C60G, the yeast fitness amounted to 0.579. To A15G C27U A69U belongs 0.808; to C29U G50C U59A, 0.605; to A21U C33A G39C G41C G44C A69C, no more than 0.5. To A20G A21C A43U G50A G52U A69C belongs no more than 0.5; to U2G C34G G39C G41C G67C A70C, no more than 0.5; to U2A C5G C24U C30G, no more than 0.5. To C27G C31G belongs 0.74; to C11A A42U, 0.724. C27U C46A G50A C62U: the yeast fitness was 0.888.

In the case of C5U U16A C46A G68A, the yeast fitness amounted to 0.625. On to C24U C27U A40G G44A G50C, for which the yeast fitness is no more than 0.5. As to U7A A21G C30G A36G, the yeast fitness was no more than 0.5.

Turning to U35C C55G A57G, the yeast fitness is 0.606. To G10C A14G U28C G39A A65U belongs no more than 0.5; to U7A U32A A42U C60A, 0.619; to C4G U35G A70C, 0.552. G41A C60G A65G: the yeast fitness is 0.62. Regarding C60U C66A, the yeast fitness was 0.619. In the case of C5G U8C C11A A15G G18A C30G it was no more than 0.5; in that of G6A U13G G48A G50A U54A, no more than 0.5; in that of A20G C30G, 0.593. With C5G A15C A42C, the yeast fitness was found to be 0.584.

As to U19G C66A, the yeast fitness is 0.53.

Turning to C31U A40U, the yeast fitness was found to be 0.975.

Take C5A G56A: the yeast fitness worked out at 1. In the case of U2A U32A C62G it was 0.509.

Take U16A U28A C46G C49A A69U: the yeast fitness was no more than 0.5.

For A20G G25C G51C, the yeast fitness was 0.658. As to C5G U8A U28C G51A A69C, the yeast fitness is no more than 0.5.

As to A20G A40C C60G, the yeast fitness is no more than 0.5. In the case of U8C G25C C49A it was 0.515; in that of G38A G52C C62U, 0.595. To U19G G39A belongs 1.07.

In the case of G51C C62U, the yeast fitness came to 0.668.

As to A45C G68U, the yeast fitness stood at 0.739.

In the case of U3A A15U C34U G48A C60U, the yeast fitness is no more than 0.5.

For the variant G41A G44C, the yeast fitness is 0.671. To G9A U26A A36U A40C A65U belongs no more than 0.5; to G50C U64C, 0.967; to A14C C49A, 0.562.

For the variant A40C G67U, the yeast fitness is 0.815. In the case of C11A U35A A37U it was no more than 0.5; in that of C5A G6C G68U, no more than 0.5; in that of C11G C31A G39A G48A C61U A65C, 0.56. Regarding G38C G39C U54G, the yeast fitness is 0.545. Consider C4A G17A C30A, for which the yeast fitness was no more than 0.5. Turning to U19C G39A, the yeast fitness turned out to be 0.952. To C5A G50A belongs 0.87; to A42G A45C G48C C66U, no more than 0.5. Turning to U19A U28G A40C A42G A69C, the yeast fitness came out at 0.561. Regarding C4U C29G A37C C46G, the yeast fitness was no more than 0.5. Consider U16A A21U C27U A40U A65U A70C, for which the yeast fitness is no more than 0.5. Consider G9A G38C G41C U54A, for which the yeast fitness was no more than 0.5.

For the variant C4U A14U A42G C46U, the yeast fitness is no more than 0.5. To C4A U13C G23C C34G A40G A45G U53C U64A belongs no more than 0.5.

Consider A43C C49U C55G, for which the yeast fitness was found to be 0.519. To C11G A20C C24U A36C U47A C66U belongs no more than 0.5. To C11U U19A C30G G68A belongs no more than 0.5; to C34G A65U A70G, no more than 0.5.

A15C U26A C31G U32A: the yeast fitness is no more than 0.5. In the case of C60G A69G it was 0.597; in that of U2A G25C A36U, no more than 0.5. Consider G12A C24U G67C, for which the yeast fitness was 0.603. In the case of G10A C33G A43G G58A G67A A69U it was 0.543; in that of A14C A20C C33G A65C C66U, 0.758; in that of A20C G25C, 0.783. In the case of G23C A45G it was 0.773. To U2C C11U A65C belongs 0.583; to C22G C34U C49U C55G C62U, no more than 0.5; to U19C C24U C49A U54C C60G, no more than 0.5.

Take G9C C27G C60U A69U: the yeast fitness is no more than 0.5. Regarding C24U C34U C46A G67A, the yeast fitness is no more than 0.5. Take G18A G48A: the yeast fitness was found to be 0.765. For the variant C4A U19G U35C, the yeast fitness is no more than 0.5. In the case of C5U C31G C33G it was 0.579; in that of G58A G63A A65C, 0.584. A40C A42U C49U G50C C66U: the yeast fitness came out at 0.565. As to C5G G9A C31G, the yeast fitness is 0.767.

As for G10A U53A G58A G68U, the yeast fitness is no more than 0.5. Take U13A C55U G58A U59C C62U: the yeast fitness is no more than 0.5. To C29G C61U belongs 0.685; to A20U A45C, 0.621. Take U2G A36G A40U A43U G56C A57U: the yeast fitness is no more than 0.5.

With U7C G12A A45C C61G A65C, the yeast fitness was no more than 0.5. For U2C A14U C31U C62G, the yeast fitness is no more than 0.5.

As to G12A C24G C29A C55U C61G A65G G68A, the yeast fitness is no more than 0.5. On to C29G U47G C49G U54G, for which the yeast fitness was no more than 0.5.

As for C4U A21C C27U G63A A65G, the yeast fitness was no more than 0.5. Take G23A C27A A57U: the yeast fitness was 0.634.

On to C33A G50C U53C U64C G68U, for which the yeast fitness was found to be 0.586. For U28A C29G G44C A65U, the yeast fitness was determined as 0.935. To U8A G67C belongs 0.736; to A15G C30G A37C, no more than 0.5; to U2C C55A G56C G67C, no more than 0.5. In the case of U28A C31A C33U A37C G50A A65U it was no more than 0.5.

Turning to A20G U59G A65U, the yeast fitness amounted to 1.05. To U28C G68A belongs 0.839. To U2G G67C belongs 0.759. To A21G U35C G63C belongs 0.536; to C5G U54C G56A, 0.729; to C5U G23A C27G C31G G50C G58C, 0.557. On to G9A A45C U53A G63C, for which the yeast fitness was no more than 0.5. Consider A21C C55G A57U G67A, for which the yeast fitness was no more than 0.5. In the case of G18A A20G A69C, the yeast fitness was no more than 0.5. As to U26G G39A C46G G68A, the yeast fitness was 0.522.

Consider C4G A14U C60A, for which the yeast fitness worked out at 0.553. In the case of A20G C27G it was 0.608; in that of A15G G44C, 0.785. To U19G A40G C49A belongs no more than 0.5. In the case of C5A G12A C33G it was 0.646. With G38A C46U A69U, the yeast fitness stood at 0.686.

C5U G10C G39C G51A: the yeast fitness was no more than 0.5.
